Results published in ChEMBL document CHEMBL1149628, “Synthesis of novel lactam derivatives and their evaluation as ligands for the dopamine receptors, leading to a D(4)-selective ligand” (Bioorg Med Chem, 2007).
Calls of active or inactive are those of the source. No cut-off for these calls is given here.

Legend:
[1] = target: T1, D(2) dopamine receptor (Homo sapiens, UniProt P14416); experiment: Displacement of [3H]Spiperone from human Dopamine receptor D2 isoform long expressed in HEK293 cells; assay type: cell-based
T1 sequence (P14416 whole entry, canonical isoform): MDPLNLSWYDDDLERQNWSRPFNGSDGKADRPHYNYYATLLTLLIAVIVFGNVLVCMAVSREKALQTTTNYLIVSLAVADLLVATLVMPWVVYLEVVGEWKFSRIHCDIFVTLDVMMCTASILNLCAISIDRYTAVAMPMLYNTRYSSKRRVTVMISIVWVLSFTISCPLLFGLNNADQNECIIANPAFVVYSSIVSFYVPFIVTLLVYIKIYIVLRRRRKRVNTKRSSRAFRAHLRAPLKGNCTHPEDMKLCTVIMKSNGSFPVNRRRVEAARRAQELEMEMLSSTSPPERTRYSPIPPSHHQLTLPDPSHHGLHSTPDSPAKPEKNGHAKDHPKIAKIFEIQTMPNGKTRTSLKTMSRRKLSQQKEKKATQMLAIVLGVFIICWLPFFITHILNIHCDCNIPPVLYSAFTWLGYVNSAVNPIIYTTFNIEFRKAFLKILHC
Procedure, shortened: (§1)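 [3H]Spiperone competition on whole-cell suspensions (D2L in HEK293, D4.4 in CHO) in Tris-HCl 50 mM/MgCl2 5 mM pH 7.4, 1.5 h at 27 °C. Non-specific binding defined with 10 µM haloperidol. Filtration over PEI-treated filtermat, scintillation counting. At least two independent triplicate experiments; nonlinear fit IC50 converted to Ki by Cheng-Prusoff.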

[2] = target: T2, D(1B) dopamine receptor (Homo sapiens, UniProt P21918); experiment: Antagonist activity at human Dopamine D5 receptor in HEK293 cells assessed as change in SKF 38393-induced intracellular calcium response at 10 uM; assay type: functional, cell-based; parameters: scale not given: the % may be the effect or the level left
T2 sequence (P21918 whole entry): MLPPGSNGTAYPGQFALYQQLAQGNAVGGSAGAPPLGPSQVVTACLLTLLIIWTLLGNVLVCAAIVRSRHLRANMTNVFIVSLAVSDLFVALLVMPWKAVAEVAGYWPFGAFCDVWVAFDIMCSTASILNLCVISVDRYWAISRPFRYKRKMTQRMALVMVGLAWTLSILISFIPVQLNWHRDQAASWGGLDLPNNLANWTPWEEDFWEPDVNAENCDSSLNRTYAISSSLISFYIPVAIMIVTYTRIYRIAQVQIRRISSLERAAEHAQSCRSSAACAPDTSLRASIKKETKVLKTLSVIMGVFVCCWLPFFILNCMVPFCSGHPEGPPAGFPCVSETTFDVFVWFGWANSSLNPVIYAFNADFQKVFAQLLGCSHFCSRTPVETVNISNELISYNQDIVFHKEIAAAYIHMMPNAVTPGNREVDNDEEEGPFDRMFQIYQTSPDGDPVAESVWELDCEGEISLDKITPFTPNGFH
Procedure, shortened: (§2)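 HEK293 cells stably expressing hD2L or hD5 were loaded with Oregon Green 488 BAPTA-1/AM for 45 min at 37 °C and resuspended in Krebs-Hepes buffer at pH 7.4. Cells were preincubated with compound for 30 min at 37 °C, then given standard agonist at 1 µM final (quinpirole for D2, SKF 38393 for D5). Fluorescence (ex 485, em 520 nm) was read for 30 s; the value is % change of the agonist-induced signal.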

[3] = target: T1, D(2) dopamine receptor; experiment: Antagonist activity at human Dopamine receptor D2 isoform long expressed in HEK293 cells assessed as change in quinpirole-induced intracellular calcium response; assay type: functional, cell-based
Procedure, shortened: (§3)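 Intact HEK293 cells stably expressing the receptor, loaded with Oregon Green 488 BAPTA-1/AM plus Pluronic F-127 for 45 min at 37 °C, then suspended in Krebs-Hepes buffer pH 7.4. Fluorescence ex 485/em 520 nm read over 30 s. IC50 by four-parameter fit; Ki via modified Cheng-Prusoff.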

[4] = target: T1, D(2) dopamine receptor; experiment: Antagonist activity at human Dopamine receptor D2 isoform long expressed in HEK293 cells assessed as change in quinpirole-induced intracellular calcium response at 10 uM; assay type: functional, cell-based; parameters: scale not given: the % may be the effect or the level left; procedure, shortened: as §2
[5] = target: T1, D(2) dopamine receptor; experiment: Displacement of [3H]spiperone from human Dopamine receptor D2 isoform long expressed in HEK293 cells at 10 uM; assay type: cell-based
Procedure, shortened: (§4)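 Whole HEK293 cells expressing hD5 or hD2L were suspended in 50 mM Tris-HCl, 5 mM MgCl2, pH 7.4, with [3H]SCH 23390 (D5) or [3H]spiperone (D2) and run in triplicate for 1.5 h at 27 °C. Samples were filtered on PEI-treated filtermats and counted by scintillation. Non-specific binding was set with fluphenazine 100 µM (D5) or haloperidol 10 µM (D2). The value is % change in bound radioactivity.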

[6] = target: T2, D(1B) dopamine receptor; experiment: Displacement of [3H]SCH 23390 from human Dopamine D5 receptor expressed in HEK293
Procedure, shortened: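 Whole HEK293 cell suspension in 5 mM MgCl2/50 mM Tris-HCl pH 7.4, incubated with [3H]SCH 23390 for 1.5 h at 27 °C. Fluphenazine 100 µM defined non-specific binding. Separation by filtration over polyethyleneimine-treated filters, then scintillation counting. At least two independent experiments, each in triplicate; Ki from IC50 by Cheng-Prusoff.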

[7] = target: T2, D(1B) dopamine receptor; experiment: Displacement of [3H]SCH 23390 from human Dopamine D5 receptor expressed in HEK293 cells at 10 uM; assay type: cell-based; procedure, shortened: as §4
[8] = target: T2, D(1B) dopamine receptor; experiment: Antagonist activity at human Dopamine D5 receptor in HEK293 cells assessed as change in SKF 38393-induced intracellular calcium response; assay type: functional, cell-based; procedure, shortened: as §3
[9] = target: D(3) dopamine receptor (Homo sapiens, UniProt P35462); experiment: Displacement of [3H]spiperone from human Dopamine D3 receptor expressed in CHO cells; assay type: cell-based
Sequence of D(3) dopamine receptor (P35462 whole entry): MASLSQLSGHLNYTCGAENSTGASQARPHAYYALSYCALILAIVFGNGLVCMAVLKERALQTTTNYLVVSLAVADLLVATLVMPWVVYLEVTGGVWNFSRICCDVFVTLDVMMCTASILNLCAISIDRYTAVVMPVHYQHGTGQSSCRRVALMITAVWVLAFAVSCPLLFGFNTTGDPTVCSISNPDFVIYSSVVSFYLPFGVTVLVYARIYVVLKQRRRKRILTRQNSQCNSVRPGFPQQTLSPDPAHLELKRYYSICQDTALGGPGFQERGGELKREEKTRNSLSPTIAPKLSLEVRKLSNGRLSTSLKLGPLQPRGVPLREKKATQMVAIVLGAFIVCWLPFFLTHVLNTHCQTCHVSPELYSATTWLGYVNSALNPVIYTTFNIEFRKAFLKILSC

[10] = Displacement of [3H]spiperone from human Dopamine D4.4 receptor expressed in CHO cells at 10 uM; assay type: cell-based
[11] = Displacement of [3H]spiperone from human Dopamine D4.4 receptor expressed in CHO cells; assay type: cell-based; procedure, shortened: as §1
[12] = species on record: Homo sapiens; experiment: Selectivity for human dopamine D4.4 receptor over human dopamine receptor D2 isoform long
[13] = species on record: Homo sapiens; experiment: Selectivity for human dopamine D4.4 receptor over human dopamine D3 receptor
[14] = species on record: Homo sapiens; experiment: Selectivity for human dopamine D4.4 receptor over human dopamine D5 receptor

O=C1c2ccccc2S(=O)(=O)N1CCCCN1CCN(c2cccc(C(F)(F)F)c2)CC1 gave a Ki [1] of 113 nM, an Activity [2] of 8% and a Ki [3] of over 10000 nM. For the same compound, the Activity [4] was -44%, the Activity [5] was 100% and the Ki [6] was 1760 nM. The Activity [7] was 89%, the Activity [8] was “inactive” and the Ki [9] was 107 nM. It also gave an Activity [10] of 54% and a Ki [11] of over 10000 nM.
Work on O=C1c2ccccc2CN1CCCCN1CCN(c2cccc(C(F)(F)F)c2)CC1 yielded a Ki [1] of 387 nM, an Activity [2] of 41% and a Ki [3] of 26 nM. For the same compound, the Activity [4] was -53%, the Activity [5] was 106% and the Ki [6] was 80.8 nM. The Activity [7] was 99%, the Activity [8] was “inactive” and the Ki [9] was 14 nM. For the same compound, the Activity [10] was 95% and the Ki [11] was 368 nM.
With O=C1c2ccccc2CN1CCCCN1CCN(c2ccc(Cl)cc2)CC1 the Ki [1] was 760 nM, the Activity [2] was 21% and the Ki [3] was over 10000 nM. The Activity [4] was -7%, the Activity [5] was 105% and the Ki [6] was 33.6 nM. The Activity [7] was 100%, the Activity [8] was “inactive” and the Ki [9] was 660 nM. It also gave an Activity [10] of 91% and a Ki [11] of 142 nM.
For O=c1c2ccccc2ncn1CCCCN1CCN(c2cccc(C(F)(F)F)c2)CC1, the Ki [1] was 73 nM, the Activity [2] was 9% and the Ki [3] was over 10000 nM. It also gave an Activity [4] of -38%, an Activity [5] of 107% and a Ki [6] of 1700 nM. The Activity [7] was 76%, the Activity [8] was “inactive” and the Ki [9] was 102 nM. For the same compound, the Activity [10] was 98% and the Ki [11] was 185 nM.
COc1ccccc1N1CCN(CCCCn2cnc3ccccc3c2=O)CC1 showed a Ki [1] of 184 nM, a Ki [3] of 1.2 nM and an Activity [4] of -58%. It also gave an Activity [5] of 105%.
For O=C1Cc2ccccc2N1CCCCN1CCN(c2ccc(Cl)cc2)CC1, the Ki [1] was 1750 nM, the Activity [2] was 8% and the Ki [3] was 375 nM. It also gave an Activity [4] of -28%, an Activity [5] of 106% and a Ki [6] of 202 nM. For the same compound, the Selectivity ratio [12] was over 43000, the Selectivity ratio [13] was over 30000 and the Activity [7] was 93%. For the same compound, the Activity [8] was “inactive”, the Ki [9] was 1200 nM and the Activity [10] was 101%. For the same compound, the Selectivity ratio [14] was over 5000 and the Ki [11] was 0.04 nM.
In the case of O=C1Cc2ccccc2N1CCCCN1CCN(c2cccc(C(F)(F)F)c2)CC1, the Ki [1] is reported as 323 nM, the Activity [2] is reported as 26% and the Ki [3] is reported as 416 nM. The Activity [4] was -55%, the Activity [5] was 105% and the Ki [6] was 190 nM. The Activity [7] was 93%, the Activity [8] was “inactive” and the Ki [9] was 247 nM. It also gave an Activity [10] of 96% and a Ki [11] of 28 nM.
O=C1c2ccccc2S(=O)(=O)N1CCCCN1CCN(c2ccc(Cl)cc2)CC1 gave a Ki [1] of 177 nM, an Activity [2] of 4% and a Ki [3] of over 10000 nM. For the same compound, the Activity [4] was -24%, the Activity [5] was 99% and the Ki [6] was 230 nM. For the same compound, the Activity [7] was 87%, the Activity [8] was “inactive” and the Ki [9] was 287 nM. For the same compound, the Activity [10] was 101% and the Ki [11] was 36 nM.
Compound O=c1c2ccccc2ncn1CCCCN1CCN(c2ccc(Cl)cc2)CC1 has a Ki [1] of 140 nM, an Activity [2] of 5% and a Ki [3] of over 10000 nM. For the same compound, the Activity [4] was -44%, the Activity [5] was 100% and the Ki [6] was 507 nM. The Activity [7] was 76%, the Ki [8] was “Not Active” and the Ki [9] was 1780 nM. It also gave an Activity [10] of 102% and a Ki [11] of 158 nM.
